Tests used:
BaF3 [1] = experiment: Induction of cell cycle arrest in mouse BaF3 cells harbouring JAK2 […] mutant assessed as accumulation of cells at G2/M phase at 16 nM incubated for 24 hrs by propidium iodide staining based flow cytometry analysis (reference value: 9.34 %); type: functional
BaF3 [2] = experiment: Induction of cell cycle arrest in mouse BaF3 cells harbouring JAK2 […] mutant assessed as accumulation of cells at G2/M phase at 0.5 nM incubated for 24 hrs by propidium iodide staining based flow cytometry analysis (reference value: 9.34 %); type: functional
[3] = molecular target: Tyrosine-protein kinase JAK2 (Mus musculus, UniProt Q62120, V617F); experiment: Inhibition of JAK2 V617F mutant in mouse BaF3 cells; type: cell-based
Tyrosine-protein kinase JAK2 (Mus musculus, UniProt Q62120, V617F), sequence (Q62120 as listed by the source V617F): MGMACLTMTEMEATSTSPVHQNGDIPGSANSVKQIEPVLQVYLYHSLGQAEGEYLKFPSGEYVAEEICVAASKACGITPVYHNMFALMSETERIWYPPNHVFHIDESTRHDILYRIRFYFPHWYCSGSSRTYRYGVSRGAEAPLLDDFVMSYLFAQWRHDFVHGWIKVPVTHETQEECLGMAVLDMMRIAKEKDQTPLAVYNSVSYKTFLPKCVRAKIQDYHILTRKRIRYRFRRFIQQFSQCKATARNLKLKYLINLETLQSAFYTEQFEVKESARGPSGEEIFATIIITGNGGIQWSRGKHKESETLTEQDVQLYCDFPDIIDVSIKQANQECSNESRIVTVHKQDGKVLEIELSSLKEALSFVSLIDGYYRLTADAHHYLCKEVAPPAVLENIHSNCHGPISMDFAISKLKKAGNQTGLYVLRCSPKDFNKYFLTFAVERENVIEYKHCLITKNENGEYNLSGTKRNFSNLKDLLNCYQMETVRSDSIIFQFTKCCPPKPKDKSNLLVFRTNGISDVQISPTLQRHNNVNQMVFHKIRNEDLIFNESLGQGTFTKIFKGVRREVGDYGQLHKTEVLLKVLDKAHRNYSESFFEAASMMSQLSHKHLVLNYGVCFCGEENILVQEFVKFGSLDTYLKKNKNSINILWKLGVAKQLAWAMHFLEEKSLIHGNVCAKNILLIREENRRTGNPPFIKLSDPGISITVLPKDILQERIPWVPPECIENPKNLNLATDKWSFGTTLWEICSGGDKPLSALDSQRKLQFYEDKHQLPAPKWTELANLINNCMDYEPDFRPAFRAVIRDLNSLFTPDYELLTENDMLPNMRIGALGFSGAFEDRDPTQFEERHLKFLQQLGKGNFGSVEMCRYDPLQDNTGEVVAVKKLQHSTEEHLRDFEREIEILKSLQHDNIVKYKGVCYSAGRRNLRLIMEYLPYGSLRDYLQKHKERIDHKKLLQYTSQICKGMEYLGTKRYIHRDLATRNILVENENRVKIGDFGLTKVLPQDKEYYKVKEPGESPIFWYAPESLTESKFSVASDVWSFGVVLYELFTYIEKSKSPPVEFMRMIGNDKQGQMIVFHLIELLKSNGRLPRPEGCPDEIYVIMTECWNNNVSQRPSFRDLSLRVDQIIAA
Outline: (§1)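 Cell proliferation assay. IC50 is the concentration that inhibits proliferation by 50%, taken from dose–response curves. Mean ± SEM of at least three independent experiments.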

BaF3 [4] = experiment: Induction of apoptosis in mouse BaF3 cells harbouring JAK2 V617F mutant assessed as necrotic cells at 80 nM incubated for 24 hrs by Annexin V / propidium iodide staining based flow cytometry analysis (reference value: 0.64 %); type: functional
Outline: (§2)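 Ba/F3 JAK2V617F cells exposed to compound at 20, 40, 80, 160 and 320 nM, then analysed for apoptosis by flow cytometry. Significance vs control by Dunnett's t test.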

BaF3 [5] = experiment: Induction of cell cycle arrest in mouse BaF3 cells harbouring JAK2 […] mutant assessed as accumulation of cells at G2/M phase at 4 nM incubated for 24 hrs by propidium iodide staining based flow cytometry analysis (reference value: 9.34 %); type: functional
BaF3 [6] = experiment: Induction of apoptosis in mouse BaF3 cells harbouring JAK2 V617F mutant assessed as viable cells at 20 nM incubated for 24 hrs by Annexin V / propidium iodide staining based flow cytometry analysis (reference value: 72.8 %); type: functional; conditions: read-out: Activity; outline: as §2
BaF3 [7] = experiment: Induction of cell cycle arrest in mouse BaF3 cells harbouring JAK2 […] mutant assessed as accumulation of cells at S phase at 8 nM incubated for 24 hrs by propidium iodide staining based flow cytometry analysis (reference value: 33.80 %); type: functional
BaF3 [8] = experiment: Induction of apoptosis in mouse BaF3 cells harbouring JAK2 V617F mutant assessed as viable cells at 320 nM incubated for 24 hrs by Annexin V / propidium iodide staining based flow cytometry analysis (reference value: 72.8 %); type: functional; conditions: read-out: Activity; outline: as §2
BaF3 [9] = experiment: Induction of cell cycle arrest in mouse BaF3 cells harbouring JAK2 […] mutant assessed as accumulation of cells at G0/G1 phase at 8 nM incubated for 24 hrs by propidium iodide staining based flow cytometry analysis (reference value: 56.85 %); type: functional
BaF3 [10] = experiment: Induction of apoptosis in mouse BaF3 cells harbouring JAK2 V617F mutant assessed as necrotic cells at 160 nM incubated for 24 hrs by Annexin V / propidium iodide staining based flow cytometry analysis (reference value: 0.64 %); type: functional; outline: as §2
[11] = Selectivity ratio of IC50 for TYK2 (unknown origin) to IC50 for JAK2 (unknown origin)
BaF3 [12] = experiment: Induction of apoptosis in mouse BaF3 cells harbouring JAK2 V617F mutant assessed as early apoptotic cells at 320 nM incubated for 24 hrs by Annexin V / propidium iodide staining based flow cytometry analysis (reference value: 14.4 %); type: functional; outline: as §2
[13] = Metabolic stability in human liver microsomes assessed as half life; type: ADME, Microsome
BaF3 [14] = experiment: Induction of apoptosis in mouse BaF3 cells harbouring JAK2 V617F mutant assessed as necrotic cells at 20 nM incubated for 24 hrs by Annexin V / propidium iodide staining based flow cytometry analysis (reference value: 0.64 %); type: functional; outline: as §2
BaF3 [15] = experiment: Induction of apoptosis in mouse BaF3 cells harbouring JAK2 V617F mutant assessed as necrotic cells at 320 nM incubated for 24 hrs by Annexin V / propidium iodide staining based flow cytometry analysis (reference value: 0.64 %); type: functional; outline: as §2
BaF3 [16] = experiment: Induction of apoptosis in mouse BaF3 cells harbouring JAK2 V617F mutant assessed as necrotic cells at 40 nM incubated for 24 hrs by Annexin V / propidium iodide staining based flow cytometry analysis (reference value: 0.64 %); type: functional; outline: as §2
BaF3 [17] = experiment: Induction of cell cycle arrest in mouse BaF3 cells harbouring JAK2 […] mutant assessed as accumulation of cells at G2/M phase at 8 nM incubated for 24 hrs by propidium iodide staining based flow cytometry analysis (reference value: 9.34 %); type: functional
BaF3 [18] = experiment: Induction of apoptosis in mouse BaF3 cells harbouring JAK2 V617F mutant assessed as early apoptotic cells at 40 nM incubated for 24 hrs by Annexin V / propidium iodide staining based flow cytometry analysis (reference value: 14.4 %); type: functional; outline: as §2
BaF3 [19] = experiment: Induction of cell cycle arrest in mouse BaF3 cells harbouring JAK2 […] mutant assessed as accumulation of cells at G2/M phase at 2 nM incubated for 24 hrs by propidium iodide staining based flow cytometry analysis (reference value: 9.34 %); type: functional
BaF3 [20] = experiment: Induction of cell cycle arrest in mouse BaF3 cells harbouring JAK2 […] mutant assessed as accumulation of cells at S phase at 16 nM incubated for 24 hrs by propidium iodide staining based flow cytometry analysis (reference value: 33.80 %); type: functional
[21] = Selectivity ratio of IC50 for FLT3 (unknown origin) to IC50 for JAK2 (unknown origin)
BaF3 [22] = experiment: Induction of apoptosis in mouse BaF3 cells harbouring JAK2 V617F mutant assessed as early apoptotic cells at 80 nM incubated for 24 hrs by Annexin V / propidium iodide staining based flow cytometry analysis (reference value: 14.4 %); type: functional; outline: as §2
[23] = molecular target: Tyrosine-protein kinase JAK2 (Homo sapiens, UniProt O60674, V617F); experiment: Inhibition of JAK2 V617F mutant in human SET2 cells; type: cell-based; outline: as §1
Tyrosine-protein kinase JAK2 (Homo sapiens, UniProt O60674, V617F), sequence (O60674 whole entry V617F): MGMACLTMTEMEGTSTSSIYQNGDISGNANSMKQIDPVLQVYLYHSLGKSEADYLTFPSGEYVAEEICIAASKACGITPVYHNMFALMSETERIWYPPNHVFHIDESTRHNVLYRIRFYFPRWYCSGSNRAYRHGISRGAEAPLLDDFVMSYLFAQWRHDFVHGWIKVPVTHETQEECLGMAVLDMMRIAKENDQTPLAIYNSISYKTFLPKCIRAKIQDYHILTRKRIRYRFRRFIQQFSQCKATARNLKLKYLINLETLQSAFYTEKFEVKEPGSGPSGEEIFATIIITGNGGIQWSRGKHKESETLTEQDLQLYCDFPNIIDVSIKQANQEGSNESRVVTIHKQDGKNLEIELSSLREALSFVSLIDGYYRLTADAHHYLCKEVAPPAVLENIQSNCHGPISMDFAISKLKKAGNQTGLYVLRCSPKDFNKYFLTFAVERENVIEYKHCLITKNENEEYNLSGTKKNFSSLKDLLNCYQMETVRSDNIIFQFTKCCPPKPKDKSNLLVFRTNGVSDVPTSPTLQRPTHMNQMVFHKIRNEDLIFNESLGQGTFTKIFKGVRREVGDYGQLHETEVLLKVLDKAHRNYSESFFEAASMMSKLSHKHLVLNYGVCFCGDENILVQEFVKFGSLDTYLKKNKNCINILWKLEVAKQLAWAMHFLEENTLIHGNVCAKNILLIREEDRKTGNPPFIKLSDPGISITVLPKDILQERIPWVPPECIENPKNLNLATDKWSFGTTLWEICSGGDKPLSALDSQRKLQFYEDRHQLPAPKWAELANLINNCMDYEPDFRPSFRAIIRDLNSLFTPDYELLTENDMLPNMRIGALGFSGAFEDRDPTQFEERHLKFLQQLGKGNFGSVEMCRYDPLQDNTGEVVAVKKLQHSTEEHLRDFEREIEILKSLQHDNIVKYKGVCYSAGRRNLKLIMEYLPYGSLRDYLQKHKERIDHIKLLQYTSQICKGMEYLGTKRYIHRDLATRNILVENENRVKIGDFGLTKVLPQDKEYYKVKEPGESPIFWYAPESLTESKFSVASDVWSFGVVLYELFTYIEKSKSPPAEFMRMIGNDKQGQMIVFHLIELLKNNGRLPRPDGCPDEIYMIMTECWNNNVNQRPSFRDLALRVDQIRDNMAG

BaF3 [24] = experiment: Induction of apoptosis in mouse BaF3 cells harbouring JAK2 V617F mutant assessed as viable cells at 40 nM incubated for 24 hrs by Annexin V / propidium iodide staining based flow cytometry analysis (reference value: 72.8 %); type: functional; conditions: read-out: Activity; outline: as §2
BaF3 [25] = experiment: Induction of cell cycle arrest in mouse BaF3 cells harbouring JAK2 […] mutant assessed as accumulation of cells at S phase at 0.5 nM incubated for 24 hrs by propidium iodide staining based flow cytometry analysis (reference value: 33.80 %); type: functional
BaF3 [26] = experiment: Induction of cell cycle arrest in mouse BaF3 cells harbouring JAK2 […] mutant assessed as accumulation of cells at G0/G1 phase at 4 nM incubated for 24 hrs by propidium iodide staining based flow cytometry analysis (reference value: 56.85 %); type: functional

| Ratio IC50 [11] | half-life [13] [min] | Ratio IC50 [21] | Compound | Activity (BaF3 [1]) [%] | Activity (BaF3 [2]) [%] | Activity (BaF3 [4]) [%] | Activity (BaF3 [5]) [%] | viability at 0.02 µM (BaF3 [6]) [%] | Activity (BaF3 [7]) [%] | viability at 0.32 µM (BaF3 [8]) [%] | Activity (BaF3 [9]) [%] | Activity (BaF3 [10]) [%] | Activity (BaF3 [12]) [%] | Activity (BaF3 [14]) [%] | Activity (BaF3 [15]) [%] | Activity (BaF3 [16]) [%] | Activity (BaF3 [17]) [%] | Activity (BaF3 [18]) [%] | Activity (BaF3 [19]) [%] | Activity (BaF3 [20]) [%] | other results |
| --- | --- | --- | --- | --- | --- | --- | --- | --- | --- | --- | --- | --- | --- | --- | --- | --- | --- | --- | --- | --- | --- |
| 41.2 | > 120 | 93.4 | C=CS(=O)(=O)NCc1ccc(Nc2ncc(C)c(-c3cnn(C(C)C)c3)n2)cc1 | 9.93 | 9.03 | 3.39 | 7.62 | 53.7 | 27.77 | 24.5 | 63.86 | 3.8 | 31 | 1.61 | 4.33 | 3.27 | 8.38 | 26.4 | 8.29 | 20.76 | IC50 [3]: 25.3 nM; Activity (BaF3 [22]): 35.7%; IC50 [23]: 44.3 nM; viability at 0.04 µM (BaF3 [24]): 44.1%; Activity (BaF3 [25]): 31.74%; Activity (BaF3 [26]): 62.95% |
| 25 | 54.6 | 20.7 | Cc1cnc(Nc2ccc3c(c2)CCN(C(=O)/C=C/CN(C)C)C3)nc1-c1cnn(C(C)C)c1 | 8.95 | 9.64 | 2.64 | 9.33 | 68.6 | 32.2 | 14.3 | 58.82 | 1.89 | 47 | 1.04 | 3.48 | 0.89 | 8.98 | 22.4 | 15.52 | 31.63 | IC50 ([3]; baf3): 41 nM; Activity (BaF3 [22]): 33.2%; IC50 [23]: 475 nM; viability at 0.04 µM (BaF3 [24]): 61.1%; Activity (BaF3 [25]): 34.4%; Activity (BaF3 [26]): 57.34% |

Reference: ChEMBL document CHEMBL5325511, “Discovery of N-(4-(Aminomethyl)phenyl)-5-methylpyrimidin-2-amine Derivatives as Potent and Selective JAK2 Inhibitors” (ACS Med Chem Lett, 2023)
